Results as given in ChEMBL document CHEMBL3352198, “Design, synthesis, biological evaluation of substituted benzofurans as DNA gyraseB inhibitors of Mycobacterium tuberculosis” (Bioorg Med Chem, 2014).
pIC50: −log10 of the molar value. Values after ≈ are worked out from the molar mass of the structure shown. Active and inactive are the calls of the source. The calls are words filed in the database; no cut-off is given here.

Key:
[1] = molecular target: DNA gyrase subunit B (Mycobacterium smegmatis, UniProt P0C559); test: Inhibition of 6-His-tagged Mycobacterium smegmatis GyrB expressed in Escherichia coli BL21 (DE3) pLysS cells incubated for 100 mins in presence of ATP by malachite green dye based ATP assay; set-up: species or system Mycolicibacterium smegmatis
[2] = tested on: Mycobacterium tuberculosis; test: Antibacterial activity against Mycobacterium tuberculosis H37Rv after 7 days by microplate alamar blue assay method; assay type: functional; conditions: 168 h
How it was run: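 Mtb H37Rv inoculum taken from fresh LJ medium, resuspended in 7H9-S (7H9, 0.1% casitone, 0.5% glycerol, OADC), adjusted to McFarland No. 1 and diluted 1:20. Two-fold serial drug dilutions in 7H9-S, with growth and sterile controls. Incubated 7 days at 37 °C, alamar blue added, reincubated overnight. MIC taken as lowest concentration preventing the blue-to-pink colour change.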

[3] = molecular target: DNA gyrase subunit A/DNA gyrase subunit B (Mycobacterium tuberculosis (strain ATCC 25618 / H37Rv), UniProt P9WG45+P9WG47); test: Inhibition of Mycobacterium tuberculosis DNA gyrase supercoiling activity using relaxed pBR322 substrate incubated for 30 mins by ethidium bromide staining method
[4] = Cytotoxicity against mouse RAW264.7 cells assessed as inhibition of cell viability at 100 uM after 48 hrs by MTT assay; assay type: cell-based; conditions: read-out: INH
How it was run: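 RAW 264.7 mouse macrophages, 5 × 10^5 cells per well, exposed to compounds at 37 °C, 5% CO2 for 48 h. MTT added about 4 h before the end, then supernatant removed and DMSO added. Absorbance read at 560 nm against blank, triplicate wells per concentration, result expressed as % inhibition.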

[5] = molecular target: DNA gyrase subunit B (Staphylococcus aureus) (UniProt P0A0K8); test: Inhibition of Staphylococcus aureus GyrB at 50 uM
[6] = molecular target: DNA gyrase subunit B (Escherichia coli) (UniProt P0AES6); test: Inhibition of Escherichia coli GyrB at 50 uM
[7] = molecular target: DNA gyrase subunit B (Mycobacterium smegmatis) (UniProt P0C559); conditions: Mycolicibacterium smegmatis
Sequence of DNA gyrase subunit B (Mycobacterium smegmatis) (P0C559 2-675 limits assumed): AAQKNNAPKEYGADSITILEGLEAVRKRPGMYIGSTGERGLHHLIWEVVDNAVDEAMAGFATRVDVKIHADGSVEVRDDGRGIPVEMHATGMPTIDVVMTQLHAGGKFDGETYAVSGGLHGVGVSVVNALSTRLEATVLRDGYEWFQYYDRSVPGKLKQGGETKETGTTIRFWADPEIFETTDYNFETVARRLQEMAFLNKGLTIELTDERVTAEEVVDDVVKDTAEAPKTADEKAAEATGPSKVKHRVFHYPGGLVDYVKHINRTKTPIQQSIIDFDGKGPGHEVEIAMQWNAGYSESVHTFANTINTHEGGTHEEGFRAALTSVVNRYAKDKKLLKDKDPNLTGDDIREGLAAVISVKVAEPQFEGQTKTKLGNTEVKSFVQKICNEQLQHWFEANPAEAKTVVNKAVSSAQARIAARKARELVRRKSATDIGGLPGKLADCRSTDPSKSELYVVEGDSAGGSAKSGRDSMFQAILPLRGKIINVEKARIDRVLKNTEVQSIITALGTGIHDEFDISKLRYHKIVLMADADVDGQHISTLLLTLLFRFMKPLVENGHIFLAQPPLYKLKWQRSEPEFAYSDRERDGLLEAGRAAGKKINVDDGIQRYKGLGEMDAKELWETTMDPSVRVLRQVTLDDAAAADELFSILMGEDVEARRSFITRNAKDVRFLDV

Sequence of DNA gyrase subunit B (P0C559 whole entry): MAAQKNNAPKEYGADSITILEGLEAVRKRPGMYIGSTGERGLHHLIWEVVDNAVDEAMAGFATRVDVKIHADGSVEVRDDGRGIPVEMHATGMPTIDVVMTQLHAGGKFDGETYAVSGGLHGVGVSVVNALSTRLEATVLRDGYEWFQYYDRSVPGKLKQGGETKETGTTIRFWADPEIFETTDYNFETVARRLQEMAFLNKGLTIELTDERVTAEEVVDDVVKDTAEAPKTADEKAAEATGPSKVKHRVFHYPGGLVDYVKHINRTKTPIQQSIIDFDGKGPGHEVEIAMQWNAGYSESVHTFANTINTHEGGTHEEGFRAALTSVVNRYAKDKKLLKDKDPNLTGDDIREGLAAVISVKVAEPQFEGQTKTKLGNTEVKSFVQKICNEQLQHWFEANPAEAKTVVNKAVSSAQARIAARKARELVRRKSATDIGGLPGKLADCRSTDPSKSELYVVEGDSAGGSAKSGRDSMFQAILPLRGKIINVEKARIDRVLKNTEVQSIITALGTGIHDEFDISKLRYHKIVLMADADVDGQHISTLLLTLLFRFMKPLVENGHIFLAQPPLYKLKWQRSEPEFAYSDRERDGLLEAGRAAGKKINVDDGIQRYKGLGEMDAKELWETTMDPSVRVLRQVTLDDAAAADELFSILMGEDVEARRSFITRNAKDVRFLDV
Sequence of DNA gyrase subunit A/DNA gyrase subunit B (P9WG45 whole entry): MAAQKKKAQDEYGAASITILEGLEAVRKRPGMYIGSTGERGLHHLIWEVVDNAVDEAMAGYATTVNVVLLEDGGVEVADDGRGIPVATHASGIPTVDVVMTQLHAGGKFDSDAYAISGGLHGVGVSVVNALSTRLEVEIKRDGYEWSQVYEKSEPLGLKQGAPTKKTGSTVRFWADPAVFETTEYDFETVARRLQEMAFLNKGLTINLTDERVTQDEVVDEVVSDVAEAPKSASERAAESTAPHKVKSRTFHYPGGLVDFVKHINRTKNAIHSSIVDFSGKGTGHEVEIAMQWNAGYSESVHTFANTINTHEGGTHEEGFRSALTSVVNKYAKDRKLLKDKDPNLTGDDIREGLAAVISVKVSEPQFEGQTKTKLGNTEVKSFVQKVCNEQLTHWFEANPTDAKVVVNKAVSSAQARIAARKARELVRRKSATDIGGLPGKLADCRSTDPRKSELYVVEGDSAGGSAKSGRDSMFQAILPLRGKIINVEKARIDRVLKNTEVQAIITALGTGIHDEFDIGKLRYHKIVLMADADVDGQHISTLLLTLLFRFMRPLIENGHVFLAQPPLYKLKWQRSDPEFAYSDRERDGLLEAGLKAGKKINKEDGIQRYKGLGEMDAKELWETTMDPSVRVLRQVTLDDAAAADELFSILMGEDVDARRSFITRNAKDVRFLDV
Sequence of DNA gyrase subunit A/DNA gyrase subunit B (P9WG47 whole entry): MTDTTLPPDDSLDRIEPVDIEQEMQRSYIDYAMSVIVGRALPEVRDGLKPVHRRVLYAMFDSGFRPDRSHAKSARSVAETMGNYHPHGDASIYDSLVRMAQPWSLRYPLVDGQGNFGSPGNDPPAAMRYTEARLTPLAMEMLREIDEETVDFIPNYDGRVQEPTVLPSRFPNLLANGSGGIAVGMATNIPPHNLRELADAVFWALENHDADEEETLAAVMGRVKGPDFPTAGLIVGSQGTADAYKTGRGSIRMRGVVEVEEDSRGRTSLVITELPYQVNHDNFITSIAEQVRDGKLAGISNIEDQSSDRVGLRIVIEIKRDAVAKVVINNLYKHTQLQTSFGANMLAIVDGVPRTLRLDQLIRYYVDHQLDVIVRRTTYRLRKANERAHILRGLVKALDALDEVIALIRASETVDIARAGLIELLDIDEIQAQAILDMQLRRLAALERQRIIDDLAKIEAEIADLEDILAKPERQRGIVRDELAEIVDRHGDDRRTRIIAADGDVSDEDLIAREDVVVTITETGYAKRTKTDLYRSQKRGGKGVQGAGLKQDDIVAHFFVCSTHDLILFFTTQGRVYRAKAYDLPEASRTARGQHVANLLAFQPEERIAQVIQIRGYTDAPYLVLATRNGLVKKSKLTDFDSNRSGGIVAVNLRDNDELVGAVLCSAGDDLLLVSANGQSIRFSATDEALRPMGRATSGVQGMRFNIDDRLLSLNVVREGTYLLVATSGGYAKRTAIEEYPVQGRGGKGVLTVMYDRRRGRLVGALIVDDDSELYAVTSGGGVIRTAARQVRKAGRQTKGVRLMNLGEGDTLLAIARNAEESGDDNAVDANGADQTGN
Sequence of DNA gyrase subunit B (Staphylococcus aureus) (P0A0K8 2-644 limits assumed): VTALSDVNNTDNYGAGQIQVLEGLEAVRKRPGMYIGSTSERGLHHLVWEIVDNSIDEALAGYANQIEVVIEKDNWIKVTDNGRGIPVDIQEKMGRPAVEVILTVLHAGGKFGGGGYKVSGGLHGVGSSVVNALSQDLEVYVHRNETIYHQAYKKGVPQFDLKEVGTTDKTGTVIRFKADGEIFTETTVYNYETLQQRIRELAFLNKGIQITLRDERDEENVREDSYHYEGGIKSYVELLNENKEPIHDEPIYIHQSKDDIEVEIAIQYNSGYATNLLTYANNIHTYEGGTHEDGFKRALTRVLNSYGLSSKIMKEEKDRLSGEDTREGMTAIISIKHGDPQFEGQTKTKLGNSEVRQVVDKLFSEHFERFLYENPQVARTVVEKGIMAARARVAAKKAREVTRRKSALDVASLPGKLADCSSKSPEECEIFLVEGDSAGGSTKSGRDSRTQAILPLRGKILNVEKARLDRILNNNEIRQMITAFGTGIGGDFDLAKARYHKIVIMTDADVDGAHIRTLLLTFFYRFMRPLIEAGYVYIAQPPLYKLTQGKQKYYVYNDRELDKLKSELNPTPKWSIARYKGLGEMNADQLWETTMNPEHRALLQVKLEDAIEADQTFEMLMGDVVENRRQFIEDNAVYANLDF

Structure (SMILES)	pIC50 [1]	MIC [2]	pIC50 [3]	cytotoxicity at 48 h, 100 µM [4]	inhibition [5]	inhibition [6]	ΔTm [7]
CCOC(=O)c1cc2cc(N3CCN(C(=O)c4ccc(C(F)(F)F)cc4)CC3)ccc2o1	4.28	54 µM (≈ 24.1 µg/mL)	4.35	3.5%	–	–	–
CCOC(=O)c1cc2cc(N3CCN(C(=O)c4c(F)cc(OC)cc4F)CC3)ccc2o1	4.62	25.4 µM (≈ 11.3 µg/mL)	5.01	7.03%	–	–	–
CCOC(=O)c1cc2cc(N3CCN(C(=O)CC(C)C)CC3)ccc2o1	4.39	32.1 µM (≈ 11.5 µg/mL)	4.54	8.71%	–	–	–
CC1COc2c(N3CCN(C)CC3)c(F)cc3c(=O)c(C(=O)O)cn1c23 (stereo unspecified) [OFLOXACIN]	–	2.16 µM (≈ 0.781 µg/mL)	–	–	–	–	–
CCOC(=O)c1cc2cc(N3CCN(C(=O)C4CCN(C(=O)OC(C)(C)C)CC4)CC3)ccc2o1	5.49	9.18 µM (≈ 4.46 µg/mL)	6.09	3.21%	inactive	inactive	2.7 °C
CCOC(=O)c1cc2cc(N3CCN(C(=O)c4cccc(OC)c4)CC3)ccc2o1	5.30	9.67 µM (≈ 3.95 µg/mL)	5.60	15.3%	–	–	–
CCOC(=O)c1cc2cc(N3CCN(C(=O)C4Cc5ccccc5N4)CC3)ccc2o1 (stereo unspecified)	5.41	9.23 µM (≈ 3.87 µg/mL)	6.08	29.8%	–	–	–
CCOC(=O)c1cc2cc(N3CCN(C(=O)c4ncccc4C(F)(F)F)CC3)ccc2o1	4.63	26.7 µM (≈ 11.9 µg/mL)	5.11	14%	–	–	–
CCOC(=O)c1cc2cc(N3CCN(C(=O)Cc4ccccc4)CC3)ccc2o1	5.04	12.3 µM (≈ 4.84 µg/mL)	5.17	15.1%	–	–	–
CCOC(=O)c1cc2cc(N3CCN(C(=O)Cc4ccc(Cl)cc4)CC3)ccc2o1	4.84	20.2 µM (≈ 8.63 µg/mL)	5.05	29.2%	–	–	–
CCOC(=O)c1cc2cc(N3CCN(C(=O)c4c(F)cccc4F)CC3)ccc2o1	5.21	11.6 µM (≈ 4.81 µg/mL)	5.54	7.54%	–	–	–
CCOC(=O)c1cc2cc(N3CCN(C(=O)c4ccco4)CC3)ccc2o1	4.43	43.6 µM (≈ 16.1 µg/mL)	4.61	17%	–	–	–
CCOC(=O)c1cc2cc(N3CCN(C(=O)Cc4c(F)cc(F)cc4F)CC3)ccc2o1	4.91	17.1 µM (≈ 7.61 µg/mL)	5.21	14%	–	–	–
NNC(=O)c1ccncc1 [ISONIAZID]	–	0.66 µM (≈ 0.0905 µg/mL)	–	–	–	–	–
CCOC(=O)c1cc2cc(N3CCN(C(=O)Cc4ccc(OC)cc4)CC3)ccc2o1	4.99	18.2 µM (≈ 7.68 µg/mL)	5.13	7.39%	–	–	–
CC[C@@H](CO)NCCN[C@@H](CC)CO [ETHAMBUTOL]	–	9.84 µM (≈ 2.01 µg/mL)	–	–	–	–	–

Structure (SMILES)	pIC50 [1]	MIC [2]	pIC50 [3]	cytotoxicity at 48 h, 100 µM [4]	inhibition [5]	inhibition [6]	ΔTm [7]
CCOC(=O)c1cc2cc(N3CCN(C(=O)c4cccnc4Cl)CC3)ccc2o1	5.10	11 µM (≈ 4.54 µg/mL)	5.82	7.55%	–	–	–
CCOC(=O)c1cc2cc(N3CCN(C(=O)CCc4ccc(F)cc4)CC3)ccc2o1	5.21	9.57 µM (≈ 4.06 µg/mL)	5.51	14.7%	–	–	–
CCOC(=O)c1cc2cc(N3CCN(C(=O)c4nccnc4Cl)CC3)ccc2o1	4.90	13.9 µM (≈ 5.77 µg/mL)	5.51	30.1%	–	–	–
CCOC(=O)c1cc2cc(N3CCN(C(=O)c4ccc(C5CCOCC5)cc4)CC3)ccc2o1	5.17	9.8 µM (≈ 4.53 µg/mL)	6.04	6.75%	–	–	–
CCOC(=O)c1sc(-c2ccccc2)nc1N1CCC(NCc2ccc(F)cc2)CC1	–	28.4 µM (≈ 12.5 µg/mL)	–	–	–	–	–
CCOC(=O)c1cc2cc(N3CCN(C(=O)CC4CCCCC4)CC3)ccc2o1	4.44	38.4 µM (≈ 15.3 µg/mL)	4.60	31.4%	–	–	–
CCOC(=O)c1cc2cc(N3CCN(C(=O)c4cccc5ccccc45)CC3)ccc2o1	5.04	13.2 µM (≈ 5.64 µg/mL)	5.44	3.64%	–	–	–
CCOC(=O)c1cc2cc(N3CCN(C(=O)c4ccccc4OC(F)(F)F)CC3)ccc2o1	4.54	30.2 µM (≈ 14 µg/mL)	4.81	27%	–	–	–
CCOC(=O)c1cc2cc(N3CCN(C(=O)Cc4ccc(Br)cc4)CC3)ccc2o1	4.78	19.8 µM (≈ 9.33 µg/mL)	5.28	53%	–	–	–
COc1c(N2C[C@@H]3CCCN[C@@H]3C2)c(F)cc2c(=O)c(C(=O)O)cn(C3CC3)c12 [MOXIFLOXACIN]	< 4.30	8.6 µM (≈ 3.45 µg/mL)	–	–	–	–	–
CCOC(=O)c1cc2cc(N3CCN(C(=O)c4c(Cl)cccc4Cl)CC3)ccc2o1	4.97	10 µM (≈ 4.49 µg/mL)	5.51	6.98%	–	–	–
CCOC(=O)c1cc2cc(N3CCN(C(=O)COc4ccccc4)CC3)ccc2o1	5.40	9.35 µM (≈ 3.82 µg/mL)	5.94	7.65%	–	–	–
CCOC(=O)c1cc2cc(N3CCN(C(=O)c4ccccc4C(F)(F)F)CC3)ccc2o1	4.43	38.4 µM (≈ 17.2 µg/mL)	4.58	14%	–	–	–
CO[C@@H]1[C@@H](OC(N)=O)[C@@H](O)[C@H](Oc2ccc3c(O)c(NC(=O)c4ccc(O)c(CC=C(C)C)c4)c(=O)oc3c2C)OC1(C)C [NOVOBIOCIN]	–	> 200 µM	–	19.4%	–	–	–
CCOC(=O)c1cc2cc(N3CCN(C(=O)Cc4ccc(F)cc4)CC3)ccc2o1	4.42	40.2 µM (≈ 16.5 µg/mL)	4.57	30.4%	–	–	–
